14-3-3 Bad PPI = disrupts binding of bovine 14-3-3 zeta to phospho-Bad peptide | hit rate 0.71% among 220,000 | inhibition, % at 21.7 µM | TR-FRET 14-3-3zeta/Dy647-pBad peptide displacement, 1 h | P63103;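 active means inhibition above about 70%, limit read from the data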
Target sequence (P63103 whole entry, looked up): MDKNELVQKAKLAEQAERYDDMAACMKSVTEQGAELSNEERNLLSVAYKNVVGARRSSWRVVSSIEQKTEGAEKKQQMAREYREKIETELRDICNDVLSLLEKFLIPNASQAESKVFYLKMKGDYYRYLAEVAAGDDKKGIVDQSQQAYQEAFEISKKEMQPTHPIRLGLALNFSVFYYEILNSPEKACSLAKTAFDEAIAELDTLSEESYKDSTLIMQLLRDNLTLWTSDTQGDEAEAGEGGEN
eIF4E 4G PPI = blocks eIF4E binding to eIF4G | TR-FRET eIF4E-eIF4GI(517-606) binding, 2 h | hit rate 0.37% among 220,000 | P63073+Q04637 | AID 782 | inhibition, % at 21.7 µM
p47phox inh = blocks human p47phox regulatory protein of NADPH oxidases; inhibition, % at 24.7 µM; AID 1274; p47phox/p22phox peptide binding, fluorescence polarization, 2 h; hit rate 0.53% among 220,000
RBBP9 inhibitor = blocks human serine hydrolase RBBP9; O75884; inhibition, % at 7.94 µM; recombinant RBBP9, FP-Rh probe fluorescence polarization; hit rate 0.2% among 220,000; AID 1515;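 active means inhibition above the campaign mean of all tested compounds plus 3 SD, cut at about 14% in these data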
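System: RBBP9 protein / Quantity: 2.5 µM RBBP9 dispensing solution, before mixing / Also added: Serine-hydrolase probe FP-Rh, 375 nM pre-mixing / Dosing: 7.94 µM single dose, 0.794% DMSO / Timing: enzyme-compound preincubation 30 min, then probe labeling 45 min, 25 °C / Signal: FP readout at 525/598 nm / Controls: DMSO-treated enzyme wells and wells lacking RBBP9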
WT yeast gro inh = growth inhibition of WT yeast, mitochondrial fusion screen. mitochondrial fusion phenotypic screen, WT strain. AID 1362. hit rate 2.1% among 190,000. inhibition, % at 10 µM; in the data active means inhibition above about 58%; tested in S. cerevisiae
EBV gp42 block = blocks Epstein-Barr virus glycoprotein 42 binding. Fluorescence polarization binding assay, mP read-out. inhibition, % (tested at 21.74 µM). hit rate 0.42% among 220,000. AID 1085; in the data active means inhibition above about 50%
Target sequence (Q1HVG2 whole entry, looked up): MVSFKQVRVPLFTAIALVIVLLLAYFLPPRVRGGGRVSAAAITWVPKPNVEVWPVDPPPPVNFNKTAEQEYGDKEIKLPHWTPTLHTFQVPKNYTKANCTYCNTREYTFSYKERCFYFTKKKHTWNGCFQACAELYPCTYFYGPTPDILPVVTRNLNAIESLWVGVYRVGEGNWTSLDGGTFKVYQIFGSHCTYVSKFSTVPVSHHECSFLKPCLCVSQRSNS
A number is an active result; n = inactive; x = not tested or not shown; + = active, no number; [ ] = dose if it differs, or a comment. The list is not random: actives were taken first. Their share in the collection is about 3.7%.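 How the source made its calls, unless noted: active means inhibition above about 30% (limit read from the data); inactive means the rest.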

SMILES	14-3-3 Bad PPI	eIF4E 4G PPI	p47phox inh	RBBP9 inhibitor	WT yeast gro inh	EBV gp42 block
Cc1cc(C)nc(N2CCC(C(=O)NCCc3ccc(Cl)cc3)CC2)n1	n	n	n	n	n	n
O=S(=O)(NNc1ccc(Cl)nn1)c1ccc(F)cc1	n	n	n	n	n	n
O=c1cc(O)nc(-c2ccc(Cl)cc2)s1	n	n	n	n	n	n
Cc1noc(C)c1COC(=O)Cc1ccc(Cl)c(Cl)c1	n	n	+	n	n	n
Cc1cc(Nc2ccccc2)c2c([N+](=O)[O-])cc(C)c(C)c2n1	n	n	n	n	76.2	n
Cc1[nH]c(=S)c(C#N)c(-c2ccccc2)c1C(=O)Nc1ccccc1	n	32	n	n	x	n
C=CCOc1ccc(C2C(C(=O)c3cccs3)=C(O)C(=O)N2c2nnc(C)s2)cc1 (configuration not stated)	x	x	x	n	x	x
c1ccc(-c2ccc(OCCOCCn3cncn3)cc2)cc1	73	n	n	n	n	n
Cc1ccc(-c2cn(-c3ccccc3)c(SCC(=O)NC3CCS(=O)(=O)C3)n2)cc1C (configuration not stated)	n	n	n	n	n	n
O=C(Nc1ccc(Cl)c(Cl)c1)O/N=C/c1ccncc1	n	n	n	n	74	n
N#C/C(=C(/O)Cc1ccccc1)P(=O)(c1ccccc1)c1ccccc1	n	n	n	n	x	n
O=C(CCl)Nc1ccc(N2CCCCCC2)cc1	n	n	n	n	n	n
Cc1ccc2nc(N(CCCN(C)C)C(=O)CCc3ccccc3)sc2c1	n	n	n	n	94	n
CN1C(=O)/C(=C2\SC(=S)N(CCCCCC(=O)O)C2=O)c2ccccc21	n	n	n	n	x	73
CC(C)NC(=O)CSc1nc(N)c(NC(=O)c2ccco2)c(=O)[nH]1	n	n	n	n	n	n
CC(=O)Oc1cc2c(cc1Cl)C1(CC(c3ccccc3Cl)O2)CC(C)(C)NC(=S)N1 (configuration not stated)	n	n	n	n	63	n
COc1ccc(Nc2ncnc3c2oc2ccccc23)cc1	n	n	n	n	n	n
Cc1ccc(-n2cccc2C(=S)N=P(N(C)C)(N(C)C)N(C)C)cc1	n	n	n	n	65	n
O=C(c1cccc(Cl)c1)N1CCC(c2nc3ccccc3[nH]2)CC1	n	n	n	n	n	n
C=CCn1c(C)cc(C(=O)COC(=O)COc2ccccc2C#N)c1C	n	n	n	n	n	90.0
Cc1cccc(N=C2NC(=O)S/C2=C\c2ccco2)c1	n	n	n	n	n	n
S=C(Nc1ccc(Oc2ccc(NC(=S)NC3CCCCC3)cc2)cc1)NC1CCCCC1	n	n	n	n	n	n
O=C(CNCc1cccnc1)Nc1cc(C(F)(F)F)ccc1N1CCOCC1	n	n	n	n	x	n
Cn1c2c(c(=O)n(C)c1=O)NC1(N2)C(=O)Nc2ccccc21 (configuration not stated)	n	n	n	n	x	n
CC(=O)c1ccc(-n2c(=O)[nH]c(=O)c3c(N)c(C(=O)c4ccc(Cl)cc4)sc32)cc1	n	n	n	n	x	n
SMILES	14-3-3 Bad PPI	eIF4E 4G PPI	p47phox inh	RBBP9 inhibitor	WT yeast gro inh	EBV gp42 block
Cc1ccc2c(N)c(C#N)sc2n1	n	n	n	n	87	n
COc1cc(/C=N/NC(=O)c2ccc(O)cc2)ccc1Oc1ccc([N+](=O)[O-])cn1	n	n	n	n	n	n
CCN(Cc1cc2ccc(C)cc2[nH]c1=O)C(=O)c1ccncc1	n	n	n	n	60.2	n
CC1(C)CC2(CC(c3ccccc3F)c3cc(Cl)c(O)cc3O2)NC(=S)N1 (configuration not stated)	n	n	n	n	n	n
CCOc1ccc(-c2nc(N)ncc2Oc2ccccc2Br)c(O)c1	n	n	n	n	92	n
COc1nc(-c2cnccn2)sc1C	n	n	n	n	n	n
Cc1cccc(OCC(=O)NC2CCCc3ccccc32)c1C (configuration not stated)	n	n	n	n	n	n
Cc1nn(-c2cc(C)c3ccccc3n2)c2c1C1C(C2)C1(C)C (configuration not stated)	n	n	n	n	63	n
O=C(c1cnc2sccn2c1=O)N1CCN(c2ccccc2Cl)CC1	n	97.7	n	n	x	n
C=CCc1cccc(CNc2nc3ccccc3n2C(C)C)c1O	n	n	n	n	70	n
CCOC(=O)c1c(C)[nH]c(C)c1C(=O)COC(=O)/C=C/c1ccc(OC(F)F)cc1	n	n	n	n	n	n
COc1ccc(C2C(C(=O)c3cccs3)=C(O)C(=O)N2c2nnc(C)s2)cc1OC (configuration not stated)	n	n	n	n	n	91
COc1ccccc1CNC(=O)CN(C)S(=O)(=O)c1cccc2cccnc12	n	96	n	n	x	n
CCCc1cc(NC(=O)CCl)n(-c2ccccc2)n1	n	n	n	n	n	n
O=C(CNC(=S)N(Cc1ccccc1)Cc1ccccc1F)NCc1ccccc1	n	n	n	n	75	n
CCn1c(CSc2nnc3ccccn23)nc2cc(C(=O)O)ccc21	n	n	n	n	n	83.0
CCc1nc(NCc2ccc3c(c2)OCO3)c2oc3ccccc3c2n1	n	n	n	n	n	n
O=C(CC1C(=O)NCCN1Cc1ccc(Cl)c(F)c1)NCC1CCOCC1 (configuration not stated)	n	90	n	n	x	n
COc1ccccc1-c1ccc(SCc2ccc([N+](=O)[O-])cc2)nn1	n	n	n	n	n	n
CN1CCN(C(=S)c2cn(Cc3ccc(Br)cc3)c3ccccc23)CC1	n	n	n	n	78.7	n
CCOC(=O)c1c(C)[nH]c(N=Nc2cccc(C)c2)c1C	n	n	n	n	72.6	n
Cc1ccc(Nc2nc(-c3ccc(S(=O)(=O)N4CCCC4)cc3)cs2)cc1C	86	n	n	n	n	n
Cc1cc(Cl)ccc1OC(C)C(=O)N1CCCN(C(=O)C(C)Oc2ccc(Cl)cc2C)CC1 (configuration not stated)	n	n	n	n	59.6	n
Cc1ccc(CNc2ncc(-c3ccc4c(c3)OCO4)n2C)cc1	n	n	n	n	n	n
CCOC(=O)C1CCC(CN(Cc2ccccc2)S(=O)(=O)c2ccc([N+](=O)[O-])cc2)CC1 (configuration not stated)	n	n	n	n	71	n
SMILES	14-3-3 Bad PPI	eIF4E 4G PPI	p47phox inh	RBBP9 inhibitor	WT yeast gro inh	EBV gp42 block
O=C(CSCc1ccccc1Br)N/N=C/c1ccccc1C(=O)O	82.9	n	n	n	n	n
CCNc1nc(CN2CCCCC2)nc2scc(-c3ccccc3)c12	n	n	n	n	n	n
CCCCOC(=O)c1ccc(NC(=O)c2c(OC)cccc2OC)cc1	n	n	37	n	n	n
CCC(=O)Nc1nnc(SCC(=O)NCCc2ccc(OC)c(OC)c2)s1	n	n	n	n	n	n
CC(C)(C)NC(=O)NCC1CCCC1NC(=O)NC(C)(C)C (configuration not stated)	n	n	n	n	x	n
CNc1ccccc1C(C)(C)c1cc(-c2cccc(OC)c2)no1	n	n	n	n	63	n

Assay outcomes: PubChem BioAssay, several laboratories
